# From article PMC7611836 (Journal of natural products, 2020)
# Like-named read-outs stand apart in the source and are kept apart here.
# Tests used:
# C4-2B cells [1] = assay: Cell growth curves; format: cell-based, Human; conditions: 1 μM
# Procedure, shortened: (§1)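 Cells were seeded at 1,000 per well in RPMI 1640 with 10% FBS, 25 mM HEPES and 1 mM pyruvate, then grown with 1 μM test compound. Read-out was confluence (% of well surface covered by adherent cells) over time, also taken after 150 h. Eight replicates per condition; mean ± S.E.M.; unpaired two-tailed t-test.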
# PNT2 cells [2] = assay: Oxygen consumption rate; format: cell-based, Human; conditions: 1 μM
# Procedure, shortened: (§2)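 Mycoplasma-tested cells, 20,000 per poly-L-lysine-coated well, 16 h at 37 °C, 5% CO2. Moved to carbonate-free RPMI assay buffer (4.5 g L-1 glucose, pyruvate, pH 7.4) for 60 min CO2-free. […] Rotenone-insensitive rate subtracted; traces set to 100% pre-addition. n = 6 treated, 16 control; mean ± S.E.M.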
# C4-2 cells [3] = assay: Cell growth curves; format: cell-based, Human; conditions: 1 μM
# Procedure, shortened: as §1
# C4-2B cells [4] = assay: Cell viability and cell count; format: cell-based, Human; conditions: 1 μM, 48 hours
# Procedure, shortened: (§3)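 150,000 cells per well were grown overnight, then given 1 μM test compound (ethanolic stock diluted in medium) or ethanol control for 48 h. Cells were trypsinized, pelleted (400 x g, 5 min), resuspended in PBS, stained with acridine orange/DAPI, and read for viability and count. n = 4 treated, 10 control; mean ± S.E.M.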
# C4-2 cells [5] = assay: Oxygen consumption rate; format: cell-based, Human; conditions: 1 μM
# Procedure, shortened: as §2
# C4-2B cells [6] = assay: Oxygen consumption rate; format: cell-based, Human; conditions: 1 μM
# Procedure, shortened: as §2
# cancer cell = conditions: Annexin V flow cytometry; cited from earlier work
# PNT2 cells [7] = assay: Cell viability and cell count; format: cell-based, Human; conditions: 1 μM, 48 hours
# Procedure, shortened: as §3
# C4-2 cells [8] = assay: Cell viability and cell count; format: cell-based, Human; conditions: 1 μM, 48 hours
# Procedure, shortened: as §3
# PNT2 cells [9] = assay: Cell growth curves; format: cell-based, Human; conditions: 1 μM
# [10] = cited from earlier work; for neurotoxicity / crossing of the blood-brain barrier: rats and mice; for detection in brain as metabolite of 1 and 2: rat model of Parkinson's disease
# [11] = system: A-549 lung, HCT-8 intestinal, RPMI-7951 skin, TE671 brain, and KB cervical cancer cells; conditions: range over all cell types; cited from earlier work
structure (smiles),measurement,setting,value
"COc1cc2c(cc1OC)[C@@H]1C(=O)c3ccc4c(c3O[C@@H]1CO2)C[C@H](C(C)CO)O4 (mixture of isomers) [compound 5, (6aS,12aS,5′R,6′R)- and (6aS,12aS,5′R,6′S)-6′,7′-Dihydroamorphigenin]",proliferation (cell growth),C4-2B cells [1],responded
same,oxygen consumption rate,PNT2 cells [2],powerful effect
same,proliferation (cell growth),C4-2 cells [3],particularly affected
same,cell count,C4-2B cells [4],marginal effects
same,oxygen consumption rate,C4-2 cells [5],powerful effect
same,oxygen consumption rate,C4-2B cells [6],powerful effect
Cc1nc(-c2nc(-c3ccc(OC(F)(F)F)cc3)no2)nn1Cc1cccc(N2CCC(S(C)(=O)=O)CC2)c1 [IACS-01079],effect on cancer cell proliferation and viability,cancer cell,inhibit both cancer cell proliferation and viability
"C=C(C)[C@H]1Cc2c(ccc3c2O[C@@H]2COc4cc(OC)c(OC)cc4[C@@H]2C3=O)O1 [compound 1, rotenone]",proliferation (cell growth),C4-2B cells [1],did not proliferate
same,proliferation (cell growth),C4-2 cells [3],did not proliferate
same,cell count,C4-2B cells [4],affected cell counts
same,cell count,PNT2 cells [7],affected cell counts
same,cell count,C4-2 cells [8],affected cell counts
same,proliferation (cell growth),PNT2 cells [9],"retained their ability to proliferate, albeit at a substantially reduced rate"
same,neurotoxicity,[10]; 3 mg kg^-1 day^-1,cause neuronal damage
same,crossing of the blood-brain barrier,[10],cross the blood-brain barrier
"COc1cc2c(cc1OC)[C@@H]1C(=O)c3ccc4c(c3O[C@@H]1CO2)C=CC(C)(C)O4 [compound 2, deguelin]",neurotoxicity,[10]; 6 mg kg^-1 day^-1,cause neuronal damage
same,crossing of the blood-brain barrier,[10],cross the blood-brain barrier
"COc1cc2c(cc1OC)[C@@H]1C(=O)c3ccc4c(c3O[C@@H]1CO2)C[C@H](C(C)(C)O)O4 [compound 4, (6aS,12aS,5′R)-Dalpanol]","ED50 (half-maximal effective concentration), cytotoxicity",[11],0.48 to 4.83 µg/mL
"C=C(C)[C@H]1Cc2c(ccc3c2O[C@@H]2COc4cc(OC)c(OC)cc4[C@]2(O)C3=O)O1 [compound 7, (6aR,12aR,5′R)-Rotenolone]",detection in brain as metabolite of 1 and 2,[10],detected in the brains of treated animals
same,crossing of the blood-brain barrier,[10],cross the BBB
"COc1cc2c(cc1OC)[C@]1(O)C(=O)c3ccc4c(c3O[C@@H]1CO2)C=CC(C)(C)O4 [compound 8, tephrosin]",detection in brain as metabolite of 1 and 2,[10],detected in the brains of treated animals
same,crossing of the blood-brain barrier,[10],cross the BBB
